Measured values as given in ChEMBL document CHEMBL2157987, “Benzimidazole bearing oxadiazole and triazolo-thiadiazoles nucleus: design and synthesis as anticancer agents” (2012).

What was measured:
Assay type in all cases: functional
[1] = test system: HT-29; assay: Cytotoxicity against human HT-29 cells after 48 hrs by SRB assay; conditions: HT-29, 48 h
Procedure, shortened: (§1)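 Five-dose NCI-60 panel screen: cells grown in RPMI 1640 with 5% FBS and 2 mM L-glutamine, preincubated 24 h at 37 °C, 5% CO2. Five 10-fold dilutions, 0.01–100 µM, applied for 48 h. Fixed with cold TCA (10% final), stained with 0.4% SRB, absorbance read at 515 nm. GI50, TGI and LC50 were taken from log concentration versus % growth curves using time-zero plates.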

[2] = test system: UACC-257; assay: Cytotoxicity against human UACC257 cells after 48 hrs by SRB assay; conditions: UACC-257, 48 h
Procedure, shortened: (§2)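 Cells were grown in RPMI 1640 with 5% FBS and 2 mM L-glutamine, then held 24 h at 37 °C and 5% CO2 before dosing. TCA-fixed time-zero plates were kept. Compound was dissolved in DMSO and given at five 10-fold dilutions for 48 h. Cells were fixed with cold TCA (10% final), stained with 0.4% SRB and read at 515 nm. GI50, TGI and LC50 came from Ti/Tz/control growth formulas.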

[3] = test system: NCI-H460; assay: Cytotoxicity against human NCI-H460 cells after 48 hrs by SRB assay; conditions: NCI-H460, 48 h; procedure, shortened: as §1
[4] = test system: T47D; assay: Cytotoxicity against human T47D cells after 48 hrs by SRB assay; procedure, shortened: as §2
[5] = test system: PC-3; assay: Cytotoxicity against human PC3 cells after 48 hrs by SRB assay; conditions: PC-3, 48 h; procedure, shortened: as §1
[6] = test system: IGROV-1; assay: Cytotoxicity against human IGROV1 cells after 48 hrs by SRB assay; conditions: IGROV-1, 48 h; procedure, shortened: as §1
[7] = test system: SR; assay: Cytotoxicity against human SR cells after 48 hrs by SRB assay; procedure, shortened: as §2
[8] = test system: NCI-H522; assay: Cytotoxicity against human NCI-H522 cells after 48 hrs by SRB assay; conditions: NCI-H522, 48 h; procedure, shortened: as §1
[9] = test system: MCF7; assay: Cytotoxicity against human MCF7 cells after 48 hrs by SRB assay; conditions: MCF7, 48 h; procedure, shortened: as §1
[10] = test system: NCI-H322M; assay: Cytotoxicity against human NCI-H322M cells after 48 hrs by SRB assay; procedure, shortened: as §1
[11] = test system: HOP-92; assay: Cytotoxicity against human HOP92 cells after 48 hrs by SRB assay; conditions: HOP-92, 48 h; procedure, shortened: as §1
[12] = test system: TK-10; assay: Cytotoxicity against human TK10 cells after 48 hrs by SRB assay; conditions: TK-10, 48 h; procedure, shortened: as §2
[13] = test system: SK-MEL-5; assay: Cytotoxicity against human SK-MEL-5 cells after 48 hrs by SRB assay; conditions: SK-MEL-5, 48 h; procedure, shortened: as §1
[14] = test system: SK-OV-3; assay: Cytotoxicity against human SKOV3 cells after 48 hrs by SRB assay; conditions: SK-OV-3, 48 h; procedure, shortened: as §1
[15] = test system: LOX IMVI; assay: Cytotoxicity against human LOXIMVI cells after 48 hrs by SRB assay; procedure, shortened: as §1
[16] = test system: UACC-62; assay: Cytotoxicity against human UACC62 cells after 48 hrs by SRB assay; conditions: UACC-62, 48 h; procedure, shortened: as §2
[17] = test system: EKVX; assay: Cytotoxicity against human EKVX cells after 48 hrs by SRB assay; procedure, shortened: as §1
[18] = test system: Malme-3M; assay: Cytotoxicity against human MALME-3M cells after 48 hrs by SRB assay; procedure, shortened: as §1
[19] = test system: U-251; assay: Cytotoxicity against human U251 cells after 48 hrs by SRB assay; conditions: U-251, 48 h; procedure, shortened: as §2
[20] = test system: SW-620; assay: Cytotoxicity against human SW620 cells after 48 hrs by SRB assay; conditions: SW-620, 48 h; procedure, shortened: as §2
[21] = read-out: LC50 (the source's name)
[22] = read-out: pLC50 (the source's name) (converted)

## Nc1cc(Br)c(-c2nnc(CCC(=O)c3nc4ccccc4[nH]3)o2)c(Br)c1
[1]
  GI50: 19.1 µM
[1]; [21]
  CC50: > 100 µM
[1]; read-out: TGI
  TGI: 83.5 µM
[1]; [22]
  CC50: > 100 µM
[1]; read-out: pTGI (converted)
  TGI: 83.2 µM
[2]
  GI50: 7.59 µM
[2]; [21]
  CC50: > 100 µM
[2]; read-out: TGI
  TGI: > 100 µM
[2]; [22]
  CC50: > 100 µM
[2]; read-out: pTGI
  TGI: > 100 µM
[3]
  GI50: 3.98 µM
[3]; [21]
  CC50: > 100 µM
[3]; read-out: TGI
  TGI: 20.1 µM
[3]; [22]
  CC50: > 100 µM
[3]; read-out: pTGI (converted)
  TGI: 20 µM
[4]
  GI50: 23.4 µM
[4]; read-out: LC50
  LC50: > 100 µM
[4]; read-out: TGI
  TGI: > 100 µM
[4]; read-out: pLC50 (converted)
  LC50: > 100 µM
[4]; read-out: pTGI
  TGI: > 100 µM
[5]
  GI50: 3.09 µM
[5]; read-out: LC50
  LC50 (concentration killing 50% of cells): > 100 µM
[5]; read-out: TGI
  TGI: > 100 µM
[5]; read-out: pLC50 (converted)
  LC50 (concentration killing 50% of cells): > 100 µM
[5]; read-out: pTGI
  TGI: > 100 µM
[6]
  GI50: 5.89 µM
[6]; read-out: LC50
  LC50: > 100 µM
[6]; read-out: TGI
  TGI: 62.7 µM
[6]; read-out: pLC50 (converted)
  LC50: > 100 µM
[6]; read-out: pTGI (converted)
  TGI: 63.1 µM
[7]
  GI50: 4.17 µM
[7]; [21]
  CC50: > 100 µM
[7]; read-out: TGI
  TGI: > 100 µM
[7]; [22]
  CC50: > 100 µM
[7]; read-out: pTGI
  TGI: > 100 µM
[8]
  GI50: 2.88 µM
[8]; [21]
  CC50: > 100 µM
[8]; read-out: TGI
  TGI: 16.9 µM
[8]; [22]
  CC50: > 100 µM
[8]; read-out: pTGI (converted)
  TGI: 17 µM
[9]
  GI50: 3.09 µM
[9]; [21]
  CC50: > 100 µM
[9]; read-out: TGI
  TGI: > 100 µM
[9]; [22]
  CC50: > 100 µM
[9]; read-out: pTGI
  TGI: > 100 µM
[10]
  GI50: 8.13 µM
[10]; [21]
  CC50: > 100 µM
[10]; read-out: TGI
  TGI: > 100 µM
[10]; [22]
  CC50: > 100 µM
[10]; read-out: pTGI
  TGI: > 100 µM
[11]
  GI50: 0.501 µM
[11]; [21]
  CC50: > 100 µM
[11]; read-out: TGI
  TGI: 19.9 µM
[11]; [22]
  CC50: > 100 µM
[11]; read-out: pTGI (converted)
  TGI: 20 µM
[12]
  GI50: 36.3 µM
[12]; read-out: LC50
  LC50: > 100 µM
[12]; read-out: TGI
  TGI: > 100 µM
[12]; read-out: pLC50 (converted)
  LC50: > 100 µM
[12]; read-out: pTGI
  TGI: > 100 µM
[13]
  GI50: 14.1 µM
[13]; [21]
  CC50: > 100 µM
[13]; read-out: TGI
  TGI: > 100 µM
[13]; [22]
  CC50: > 100 µM
[13]; read-out: pTGI
  TGI: > 100 µM
[14]
  GI50: 22.4 µM
[14]; read-out: LC50
  LC50: > 100 µM
[14]; read-out: TGI
  TGI: 80.5 µM
[14]; read-out: pLC50 (converted)
  LC50: > 100 µM
[14]; read-out: pTGI (converted)
  TGI: 81.3 µM
[15]
  GI50: 3.24 µM
[15]; [21]
  CC50: > 100 µM
[15]; read-out: TGI
  TGI: 46.4 µM
[15]; [22]
  CC50: > 100 µM
[15]; read-out: pTGI (converted)
  TGI: 46.8 µM
[16]
  GI50: 5.37 µM
[16]; [21]
  CC50: > 100 µM
[16]; read-out: TGI
  TGI: > 100 µM
[16]; [22]
  CC50: > 100 µM
[16]; read-out: pTGI
  TGI: > 100 µM
[17]
  GI50: 22.9 µM
[17]; [21]
  CC50: > 100 µM
[17]; read-out: TGI
  TGI: > 100 µM
[17]; [22]
  CC50: > 100 µM
[17]; read-out: pTGI
  TGI: > 100 µM
[18]
  GI50: 2.04 µM
[18]; [21]
  CC50: > 100 µM
[18]; read-out: TGI
  TGI: 17.2 µM
[18]; [22]
  CC50: > 100 µM
[18]; read-out: pTGI (converted)
  TGI: 17.4 µM
[19]
  GI50: 3.47 µM
[19]; [21]
  CC50: > 100 µM
[19]; read-out: TGI
  TGI: > 100 µM
[19]; [22]
  CC50: > 100 µM
[19]; read-out: pTGI
  TGI: > 100 µM
[20]
  GI50: 3.31 µM
[20]; [21]
  CC50: > 100 µM
[20]; read-out: TGI
  TGI: > 100 µM
[20]; [22]
  CC50: > 100 µM
[20]; read-out: pTGI
  TGI: > 100 µM
